The nature of data set [1]: Selectivity index, ratio of CC50 for HIV1 3B infected in human MT4 cells to EC50 for HIV1 3B. It is filed as toxicity, cell-based. The note with it: MT4 cells infected with HIV1 3B, read-out: Ratio CC50/EC50. In a few lines:
(§1)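 Selectivity index calculated as CC50/EC50. Both values come from the parallel 5-day MTT assays in MT-4 cells, with mock-infected and HIV-infected wells on the same plate.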

Data set [2] is described as follows: Cytotoxicity against HIV2 ROD infected in human MT4 cells by MTT assay. It is filed as cell-based. The note with it: MT4 cells infected with HIV2 ROD. In a few lines: (§2)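 Cytotoxicity measured in parallel on mock-infected MT-4 cells (6×10^5 cells/mL) that received culture medium instead of virus. Serial fivefold compound dilutions were run in triplicate. MTT read-out after 5 days at 540 and 690 nm, using the median OD of three wells. CC50 is the concentration that reduces OD540 of the mock-infected control by 50%.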

The test system of data set [3] is Human immunodeficiency virus 2. Put plainly: Antiviral activity against HIV2 ROD infected in human MT4 cells assessed as inhibition of virus-induced cytopathic effect by MTT assay. It is filed as functional, organism-based. Conditions: Human immunodeficiency virus 2, ISOLATE ROD. In a few lines: (§3)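 MT-4 cells, spun 5 min at 1000 rpm and resuspended at 6×10^5 cells/mL, infected with HIV-1(IIIB) or HIV-2(ROD) at 100–300 CCID50. Compounds added at start as serial fivefold dilutions, triplicate wells. Viability read by MTT at 540 and 690 nm five days post-infection, using the median OD of three wells. EC50 is the concentration giving 50% protection against virus-induced cytopathicity.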

Data set [4] can be described thus: Cytotoxicity against HIV1 3B infected in human MT4 cells by MTT assay. It is filed as cell-based. Conditions: MT4 cells infected with HIV1 3B. The method, boiled down: as §2
The nature of data set [5]: Selectivity index, ratio of CC50 for HIV2 ROD infected in human MT4 cells to EC50 for HIV1 3B. It is filed as toxicity, cell-based. Conditions: MT4 cells infected with HIV2 ROD, read-out: Ratio CC50/EC50. In a few lines: as §1
In data set [6] the test system is Human immunodeficiency virus 1. Put plainly: Antiviral activity against HIV1 3B infected in human MT4 cells assessed as inhibition of virus-induced cytopathic effect by MTT assay. The data set is classed as functional, organism-based. Conditions: Human immunodeficiency virus 1, 3B. The method, boiled down: as §3
For orientation: Protection from cytopathic effect is a common read-out in antiviral testing.

Data set [7] addresses Human immunodeficiency virus type 1 reverse transcriptase (Human immunodeficiency virus 1, UniProt Q72547). The experiment in a line: Inhibition of HIV1 recombinant reverse transcriptase assessed as incorporation of biotin-dUTP into […] by colorimetric analysis. In a few lines:
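Highly purified recombinant HIV-1 RT, with […] as template primer on plate-linked nucleotides. Activity measured colorimetrically as incorporation of biotin-dUTP.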

For data set [8], the system named is Human immunodeficiency virus. The experiment in a line: Antiviral activity against HIV harboring reverse transcriptase K103N/Y181C mutant. The data set is classed as functional, organism-based. The note with it: Human immunodeficiency virus 1. The method, boiled down:
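MT-4 cells (6×10^5 cells/mL) were infected with 100–300 CCID50 of virus, and mock-infected cells were run in parallel. Compounds were tested in serial fivefold dilutions in triplicate wells. After 5 days, viability was read by MTT reduction at 540 and 690 nm using the median OD of three wells. EC50 is the concentration giving 50% protection against virus-induced cytopathicity.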

In data set [9] the test system is Human immunodeficiency virus. The experiment in a line: Antiviral activity against wild type HIV. The note with it: Human immunodeficiency virus 1. The data set is classed as functional, organism-based.

By CC50 is commonly meant the concentration that lowers cell viability or growth by half. In general, EC50 refers to the midpoint of the concentration-response curve. In general, IC50 refers to the concentration that gives 50% inhibition.

As for `O=C(CSc1nccnc1-c1ccccc1Cl)Nc1ccccc1`, the selectivity ratio in [1] and in data set [5] was less than 1 throughout. In addition, the CC50 came out at 33 µM in data set [2] and 35 µM in [4]. The EC50 in data set [3] was greater than 33 µM; in data set [6], greater than 35 µM.
On to `O=C(CSc1nccnc1-c1ccccc1Cl)Nc1ccccc1F`, for which the selectivity ratio in [1] was 9; in [5] it was less than 1. For the same molecule, the CC50 turned out to be 91 µM in [2] and 48 µM in data set [4]. Moreover, the half-maximal effective concentration (EC50) is greater than 91 µM in [3] and 5.3 µM in data set [6].
As for `O=C(CSc1nccnc1-c1ccccc1Cl)Nc1ccccc1Cl`, the figures for the selectivity ratio in data set [1] and in [5] were 7 and less than 1, respectively. Besides, the figures for the CC50 in data set [2] and in data set [4] were 46 µM and 34 µM, respectively. Further, the figures for the EC50 in data set [3] and in data set [6] were greater than 46 µM and 4.6 µM, respectively.
For `O=C(CSc1nccnc1-c1ccccc1Cl)Nc1ccc(Cl)cc1Cl`, the selectivity ratio in data set [1] was 6; in [5], less than 1. The CC50 in [2] stood at 34 µM; in data set [4], 29 µM. Moreover, the figures for the EC50 in data set [3] and in data set [6] were greater than 34 µM and 5.2 µM, respectively.
With `O=C(CSc1nccnc1-c1ccccc1Cl)Nc1ccccc1Br`, the selectivity ratio was 7 in [1] and less than 1 in data set [5]. In addition, the CC50 in [2] turned out to be 41 µM; in [4], 31 µM. The concentration giving a half-maximal response (EC50) in [3] is greater than 41 µM; in [6], 4.2 µM.
As to `Cc1ccc(NC(=O)CSc2nccnc2-c2ccccc2Cl)c(Br)c1`, the selectivity ratio in [1] is 9; in data set [5], less than 1. Further, the CC50 in data set [2] was found to be 35 µM; in [4] it was 31 µM. Besides, the EC50 was greater than 35 µM in data set [3] and 4.3 µM in [6].
As to `O=C(CSc1nccnc1-c1ccccc1Cl)Nc1ccc(Cl)cc1Br`, the results for the selectivity ratio in [1] and in data set [5] were 5 and less than 1, respectively. For the same molecule, the CC50 worked out at 29 µM in [2] and 26 µM in data set [4]. The EC50 was greater than 29 µM in data set [3] and 5.1 µM in data set [6].
On to `CC(=O)c1ccc(NC(=O)CSc2nccnc2-c2ccccc2Cl)c(Br)c1`, for which the selectivity ratio in data set [1] is 12; in data set [5], less than 1. For the same molecule, the CC50 in data set [2] came to 31 µM; in [4], 30 µM. For the same molecule, the EC50 is greater than 31 µM in data set [3] and 2.5 µM in [6].
`COC(=O)c1ccc(NC(=O)CSc2nccnc2-c2ccccc2Cl)c(Br)c1`: the selectivity ratio is 25 in data set [1] and less than 1 in [5]. In addition, the results for the CC50 in data set [2] and in data set [4] were 108 µM and 95 µM, respectively. In addition, the EC50 is greater than 108 µM in [3] and 3.7 µM in [6].
For the molecule `CCOC(=O)c1ccc(NC(=O)CSc2nccnc2-c2ccccc2Cl)c(Br)c1`, the selectivity ratio in [1] was 5; in [5], less than 1. Further, the results for the CC50 in [2] and in data set [4] were 62 µM and 45 µM, respectively. Further, the concentration for a half-maximal effect (EC50) in data set [3] was greater than 62 µM; in [6], 9 µM.
`O=C(CSc1nccnc1-c1ccccc1Cl)Nc1ccccc1[N+](=O)[O-]`: in [7], the IC50 was determined as 50 µM. In addition, the selectivity ratio in data set [1] is 23; in data set [5] it was less than 1. Further, the CC50 worked out at 55 µM in data set [2] and 39 µM in [4]. Besides, the EC50 in [3] was greater than 55 µM; in [6], 1.7 µM.
Regarding `Cc1ccc(NC(=O)CSc2nccnc2-c2ccccc2Cl)c([N+](=O)[O-])c1`, the selectivity ratio was 19 in data set [1] and less than 1 in data set [5]. For the same molecule, the CC50 in data set [2] amounted to 148 µM; in data set [4], 54 µM. The results for the concentration for a half-maximal effect (EC50) in data set [3] and in data set [6] were greater than 148 µM and 2.9 µM, respectively.
On to `O=C(CSc1nccnc1-c1ccccc1Cl)Nc1cccnc1Cl`, for which the selectivity ratio in data set [1] was 64; in data set [5] it was less than 1. For the same molecule, the CC50 amounted to 166 µM in [2] and 152 µM in data set [4]. The figures for the EC50 in data set [3] and in [6] were greater than 166 µM and 2.3 µM, respectively.
As for `COC(=O)c1sccc1NC(=O)CSc1nccnc1-c1ccccc1Cl`, the selectivity ratio in data set [1] and in data set [5] was less than 1 each time. The CC50 in data set [2] was determined as 48 µM; in data set [4] it was 68 µM. Also, the results for the EC50 in data set [3] and in data set [6] were greater than 48 µM and greater than 68 µM, respectively.
For `Cc1ccc2sc(NC(=O)CSc3nccnc3-c3ccccc3Cl)nc2c1`, the selectivity ratio in [1] and in [5] was less than 1 each time. Moreover, the CC50 in data set [2] was determined as 30 µM; in data set [4] it was 32 µM. Besides, the EC50 in [3] was greater than 30 µM; in data set [6] it was greater than 32 µM.
For `O=C(CSc1nccnc1-c1ccccc1Cl)N1CCCc2ccccc21`, the selectivity ratio in data set [1] and in data set [5] was less than 1 throughout. Besides, the figures for the CC50 in data set [2] and in data set [4] were 34 µM and 33 µM, respectively. For the same molecule, the figures for the EC50 in [3] and in [6] were greater than 34 µM and greater than 33 µM, respectively.
As for `O=C(CSc1nccnc1-c1ccccc1Cl)N1CCc2ccccc2C1`, the selectivity ratio in [1] was 8; in data set [5] it was less than 1. Moreover, the CC50 in [2] came to 50 µM; in [4] it was 33 µM. In addition, the EC50 was greater than 50 µM in data set [3] and 4.1 µM in [6].
On to `NS(=O)(=O)c1ccc(NC(=O)CSc2nnc(Br)n2-c2ccc(C3CC3)c3ccccc23)c(Cl)c1`, for which the values for the EC50 in data set [8] and in [9] were 0.23 µM and 0.14 µM, respectively.
Turning to `CC(C)Nc1cccnc1N1CCN(C(=O)c2cc3cc(NS(C)(=O)=O)ccc3[nH]2)CC1` [DELAVIRDINE], in data set [1], the selectivity ratio is greater than 1100. For the same molecule, the CC50 in [2] and in data set [4] was greater than 36 µM each time.
In the case of `O=C1Nc2ccc(Cl)cc2[C@@](C#CC2CC2)(C(F)(F)F)O1` [EFAVIRENZ], the CC50 in data set [2] and in [4] was greater than 6.3 µM throughout.
Consider `Cc1ccnc2c1NC(=O)c1cccnc1N2C1CC1` [NEVIRAPINE], for which the CC50 in [2] and in [4] was greater than 15 µM in each case.
For `Nc1ccn([C@H]2CC[C@@H](CO)O2)c(=O)n1` [ZALCITABINE], the selectivity ratio in data set [1] was greater than 93; in data set [5], greater than 74. The CC50 in [2] and in data set [4] was greater than 95 µM each time.
Consider `Cc1cn([C@H]2C[C@H](N=[N+]=[N-])[C@@H](CO)O2)c(=O)[nH]c1=O` [ZIDOVUDINE], for which the selectivity ratio in data set [1] amounted to 12200; in [5] it was 56900. For the same molecule, the CC50 in data set [2] and in data set [4] was 249 µM throughout. Besides, in data set [6], the EC50 is 0.021 µM.

The record behind these values is ChEMBL document CHEMBL2203239, “Discovery of novel 2-(3-(2-chlorophenyl)pyrazin-2-ylthio)-N-arylacetamides as potent HIV-1 inhibitors using a structure-based bioisosterism approach” (Bioorg Med Chem, 2012).
